CYP2C9 inhib – inhibitors of human CYP2C9; P11712; CYP2C9 Supersomes, luciferin-H conversion, luminescence; inhibition, % at 5 µM; actives 20% (n = 96,000); AID 777;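 active = blocking of liver enzyme CYP2C9 beyond about 50% at 5 µM, limit read from the data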
CYP2C19 activ – cytochrome P450 2C19 (human) activation; recombinant CYP2C19, luciferin-H EGE luminescence; hits give high values; 0 = fully inhibited enzyme, 1 = untreated enzyme; activation factor at 5 µM; 96,000 tested, under 10 active; AID 1025;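 active = activation factor of at least 2 at 5 µM in the primary screen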;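 also: 0 = wells with 2.5 mM tranylcypromine and 1 = vehicle-only wells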
Target sequence (P33261 whole entry, looked up): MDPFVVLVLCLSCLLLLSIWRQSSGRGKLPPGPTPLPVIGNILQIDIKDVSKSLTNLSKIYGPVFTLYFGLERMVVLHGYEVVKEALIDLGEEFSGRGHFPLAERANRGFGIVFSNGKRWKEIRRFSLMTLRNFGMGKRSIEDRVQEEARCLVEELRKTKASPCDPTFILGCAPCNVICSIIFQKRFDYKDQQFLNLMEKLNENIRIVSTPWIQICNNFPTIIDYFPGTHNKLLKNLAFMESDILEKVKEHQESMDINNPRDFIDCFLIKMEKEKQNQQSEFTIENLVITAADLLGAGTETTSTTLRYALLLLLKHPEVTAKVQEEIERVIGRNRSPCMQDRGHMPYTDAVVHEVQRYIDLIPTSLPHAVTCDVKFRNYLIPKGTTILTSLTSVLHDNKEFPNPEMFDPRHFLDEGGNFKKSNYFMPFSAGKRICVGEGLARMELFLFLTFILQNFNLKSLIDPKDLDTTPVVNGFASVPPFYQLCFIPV
CYP2C19 inh – blocks human cytochrome P450 2C19. P33261. inhibition, % at 5 µM. CYP2C19 Supersomes, luciferin-H EGE luminescence, 30 min. actives 21% (n = 96,000). AID 778;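 active = CYP2C19 inhibition above a set limit at 5 µM in the primary screen, cut at about 50% in these data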;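 also: plate controls were negative control wells for no effect and 2.5 mM tranylcypromine positive control for full effect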
Ecoli WT expand – blocks growth of wild type E. coli BW25113; OD600 absorbance; growth inhibition, % at 100 µM; actives 0.15% (n = 98,000);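 active = growth inhibition above about 50% at one test dose, limit read from the data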;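 also: growth measured after 20 h incubation at 37 °C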
Ecoli tolC – E. coli tolC mutant growth inhibition. AID 573. actives 2.2% (n = 65,000). growth inhibition, % at 10 µM (by protocol). E. coli BW25113 tolC mutant growth, OD615;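 active = growth inhibition at or above a cutoff equal to the mean over every tested compound plus 3 SD, cut at about 60% in these data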;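 also: growth measured after 20 h incubation at 37 °C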
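Assay system: tolC-deleted E. coli BW25113. Medium: kanamycin-containing LB broth (50 µg/mL). Dosing: 10 µM final, single dose. Timing: bacterial growth with compound for 20 h at 37 °C. Detection: A615 absorbance measurement. Read-out basis: growth inhibition in percent.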
CYP2C9 act – activators of human CYP2C9; P11712; recombinant CYP2C9, luciferin-H conversion, luminescence; hits give high values; factor 1 = untreated enzyme, 0 = blocked; activation factor at 5 µM; actives 1.4% (n = 96,000); AID 1024;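 active = activation factor of 2 or more for CYP2C9 at a 5 µM dose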;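 also: 0 = sulfaphenazole-blocked wells and 1 = vehicle-only wells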
* = called active by the depositor; · = no result given. A selection: hits, their analogues and other compounds. The true share with any hit is near 29%.

SMILES	CYP2C9 inhib	CYP2C19 activ	CYP2C19 inh	Ecoli WT expand	Ecoli tolC	CYP2C9 act
CC(C)C(C(=O)Nc1sc2c(c1C#N)CCCCC2)N1C(=O)c2ccccc2C1=O (stereo unspecified)	64*	0.7	35	-21	·	0.4
COc1ccc(-c2nc(CNS(=O)(=O)c3cc(OC)ccc3OC)cs2)cc1	72*	0.3	70*	-8	17	0.3
CCCCOc1ccccc1C1C(C(=O)OC)=CN(CC)C=C1C(=O)OC	35	0.6	37	-14	12	0.6
Clc1ccc(OCc2nn3c(C4CCCCC4)nnc3s2)cc1	90*	0.7	28	-7	97*	0.1
Cc1onc(-c2ccccc2)c1C(=O)OCC(=O)Nc1ccc2c(c1)OCO2	52*	0.5	54*	-4	4	0.5
O=C(NCCOc1nc(N2CCCCC2)nc(N2CCOCC2)n1)Nc1ccccc1	69*	0.6	38	5	-1	0.3
COc1cccc(NC(=O)CN(c2cccc(C(F)(F)F)c2)S(C)(=O)=O)c1	70*	0.1	88*	9	4	0.3
CCOC(=O)C1=C2SCC(=O)N2C(N)=C(C#N)C1	-4	0.9	7	4	·	1
Cc1c(C(=O)N2CCCCC2)sc(NC(=O)C(C)C)c1C#N	68*	0.4	62*	-1	-5	0.3
c1ccc(Cc2nn3c(C4COc5ccccc5O4)nnc3s2)cc1 (stereo unspecified)	55*	0.5	54*	0	17	0.5
CCOC(=O)C1CCN(C(=O)Nc2ccc(Cl)cc2Cl)CC1	·	·	·	·	-4	·
CC(=O)Nc1ccccc1-c1nn[nH]n1	-2	1	4	2	·	1
CCOC(=O)N1CCN(C(=O)C2CCN(Cc3nc(-c4ccccc4C)oc3C)CC2)CC1	-3	0.7	28	3	-4	1
O=c1[nH]ncc2c3ccccc3n(Cc3ccc(F)cc3)c12	72*	0.5	46	-8	-14	0.3
CC1(C)CC2(CCO1)OC(=O)CC2C(=O)NCc1ccccc1 (stereo unspecified)	-4	0.9	9	-8	-8	1
CCN(CC)S(=O)(=O)c1ccc2[nH]cc(C(=O)NCCCN3CCCCC3C)c(=O)c2c1 (stereo unspecified)	10	1	-3	-6	·	0.9
Cc1ncc(N=Nc2ccc(F)cc2)c(-c2ccc(Cl)cc2)n1	-6	1	3	-7	·	1.1
CS(=O)(=O)NCCSCc1c(Cl)cccc1Cl	63*	0.7	26	4	·	0.4
CCN(CC)c1ccc(-c2nc3cnccn3c2NC2CCCC2)cc1	98*	0.1	94*	-7	·	0
Clc1cccc(CSc2nnc(-c3c[nH]c4ccccc34)o2)c1	27	1	-2	-12	·	0.7
O=C(NCc1ccco1)N1c2ccccc2Sc2ccccc21	58*	0.5	50*	2	22	0.4
CS(=O)(=O)N(CC(=O)N1CCCC1)c1cccc(Cl)c1	6	0.4	57*	1	-7	0.9
O=C(Nn1c(Cc2cccs2)nc2ccccc2c1=O)c1cccs1	80*	0.2	84*	-7	-9	0.2
CN1CCc2nc(SCC(=O)Nc3ccc(F)cc3)c(C#N)cc2C1	75*	0.1	90*	1	-6	0.3
Cc1ccc(-c2nnc(N3CCN(c4ccccn4)CC3)c3ccccc23)cc1	32	0.5	46	-4	100*	0.7
SMILES	CYP2C9 inhib	CYP2C19 activ	CYP2C19 inh	Ecoli WT expand	Ecoli tolC	CYP2C9 act
O=S(=O)(c1ccccc1)c1cnc(-c2cccnc2)nc1-c1ccc(Cl)cc1Cl	45	0.6	37	0	·	0.6
COc1cc(CCC(=O)OCC(=O)Nc2nc(C)c(Cl)cc2Cl)cc(OC)c1OC	-13	0.8	20	4	·	1.1
Cn1c(SCC(=O)c2ccccc2)nc2cccnc21	43	0.3	72*	2	-14	0.6
CCOc1ccc(CNC(=O)CCn2c(=O)oc3ccccc32)cc1	9	0.7	32	-2	-15	0.9
COc1ccc(S(=O)(=O)n2nc(OC(=O)c3cccs3)cc2N)cc1	73*	0.8	18	-1	-16	0.3
CCOC(=O)N1CCN(C(=O)c2ccc(C)c(S(=O)(=O)Nc3cccc(C)c3C)c2)CC1	98*	0.5	54*	5	19	0
CC1(C)NC(=O)N(CC(O)COc2ccc(N3C(=O)c4ccccc4C3=O)cc2)C1=O (stereo unspecified)	-1	1.1	-9	2	-7	1
O=C1NC(c2ccco2)Nc2sc3c(c21)CCN(Cc1ccccc1)C3 (stereo unspecified)	69*	0.8	18	0	-5	0.3
O=C1C(C2=C(O)c3ccccc3C2=O)=Nc2ccccc21	53*	0.6	45	5	8	0.5
O=C(C1CCN(S(=O)(=O)c2cccs2)CC1)N1CCc2ccccc2C1	8	0.8	22	-7	12	0.9
COCCn1c(=S)[nH]c2cc(C(=O)NCC3CCCO3)ccc2c1=O (stereo unspecified)	52*	0.2	76*	-7	1	0.5
COc1ccccc1OCCCn1c(=O)oc2ccc(C)cc21	20	0.4	56*	3	15	0.8
O=C(NC1CCCc2ccccc21)c1cccc(S(=O)(=O)N2CCN(c3ccccc3)CC2)c1 (stereo unspecified)	82*	0.7	34	-14	·	0.2
CCOC(=O)c1[nH]c(C)c(C(=O)N2CCN(C(=O)OCC)CC2)c1CC	10	1	1	5	-21	0.9
Clc1ccc(Cn2c(-c3cccnc3Cl)nc3ccccc32)c(Cl)c1	58*	0.4	60*	-1	·	0.4
O=C(O)c1c2c(nc3ccc(S(=O)(=O)N4CCC(C(=O)NC5CCCC5)CC4)cc13)CCCCC2	52*	0.8	22	2	-7	0.5
O=C(NCc1ccccc1)c1ccc(C(=O)N(C2CCCCC2)C2CCCCC2)cc1	17	0.9	9	-22	·	0.8
CCCC(=O)NCCSC	-5	1	-5	-15	-13	1.1
CCOC(=O)CSc1nnc(CSc2nc3sc4c(c3c(=O)[nH]2)CCCC4)n1-c1ccccc1	70*	0.3	74*	-12	·	0.3
O=c1c2ccccc2nc(SCc2cc(F)ccc2F)n1C1CCCC1	11	1.1	-12	-14	·	0.9
Cc1ccnc(NC(=O)CCC(=O)N(CC(=O)NCC2CCCO2)Cc2ccc(F)cc2)c1 (stereo unspecified)	-3	1.1	-6	3	-23	1
CN1CCC(N(C)CC(=O)Nc2cccc(Oc3ccccc3)c2)CC1	-21	1.2	-22	-1	-16	1.2
